In data set [1] the test system is PC-12. In words: Toxicity in PC12 cells assessed by measuring DNA fragmentation upto 20 uM. The class given is cell-based, Homo sapiens. An outline of the steps: (§1)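 PC12 cells (2·10⁷) exposed to agent at 10 and 20 μM in DMEM with 5% FBS at 37 °C, 30 min preincubation, then 20 h further incubation with no MnCl₂ added. Apoptosis judged by DNA laddering: soluble DNA extracted, agarose gel electrophoresis, UV transilluminator visualization.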

The subject of data set [2] is PC-12. The experiment in a line: Inhibition of manganese ion-induced apoptosis in PC12 cells assessesed as suppression of DNA fragmentation upto 20 uM. The class given is functional, cell-based. The method, boiled down: (§2)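 PC12 cells (2·10⁷) preincubated with test agent at 10 and 20 μM for 30 min at 37 °C in DMEM plus 5% FBS. MnCl₂ then added to 0.25 mM and incubation continued 20 h at 37 °C. Soluble DNA extracted, run on agarose gels, laddering visualized on UV transilluminator.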

Data set [3] has as its system PC-12. The experiment in a line: Toxicity in PC12 cells assessed by measuring DNA fragmentation at 10 uM. The class given is cell-based, Homo sapiens. As to conditions: pc-12, 10 µM. An outline of the steps: as §1
Data set [4] deals with PC-12. In words: Inhibition of manganese ion-induced apoptosis in PC12 cells assessesed as suppression of DNA fragmentation at 10 uM. The class given is functional. The following applies: Rattus norvegicus. The method, boiled down: as §2

The source made the active and inactive calls. The calls are words filed in the database; no cut-off is given here.

Consider `COC(=O)CCCCC/C=C1\CC=CC1=O`, for which the Activity entry in data set [1] was “Non-toxic”. Also, the outcome in data set [2] was inactive. As for `COC(=O)CCCCCC[C@@H]1C=CC(=O)/C1=C/CCCCOc1ccc(Br)cc1`, the Activity entry in data set [3] was “Toxic”. For the same molecule, the outcome in data set [2] was inactive. In the case of `COC(=O)CCCCCC[C@H]1C=CC(=O)/C1=C/CCCCCc1ccc(C)cc1`, 10 µM produced 50% inhibition in data set [4]. In data set [1], the Activity entry is reported as “Non-toxic”. Turning to `COC(=O)CCCCCC[C@H]1C=CC(=O)/C1=C/CCCCOc1ccc(Br)cc1`, the inhibition at 10 µM in data set [4] is less than 50%. The Activity entry in data set [1] is on record as “Non-toxic”. As to `COC(=O)CCCCC/C=C1/C(=O)CC[C@H]1CCCCCCc1ccc(C)cc1`, in data set [1], the Activity result is “Non-toxic”. Further, in data set [2], the outcome was inactive.

Molecule `CCCCCCCC[C@@H]1C=CC(=O)/C1=C/CCCCCC(=O)OC` showed an inhibition at 10 µM in data set [4] of 50%.

Consider `CCCCC/C=C/C=C1/C(=O)C=CC1C/C=C\CCCC(=O)O` (stereo unspecified), for which, in data set [3], the Activity result is reported as “Toxic”. Besides, in data set [2], the outcome was inactive. `COC(=O)CCCCCC[C@@H]1C(=O)C=C[C@H]1CCCCCCc1ccc(C)cc1`: the Activity entry in data set [1] was “Non-toxic”. Also, the outcome in data set [2] was inactive. Regarding `CCCCCCC/C=C1/C(=O)C=C[C@@H]1CCCCCCC(=O)OC`, testing at 10 µM in data set [4] gave an inhibition of 50%. For the same molecule, in data set [1], the Activity entry is listed as “Non-toxic”.

For `COC(=O)CCCCC/C=C1/C(=O)C=C[C@H]1CCCCCCc1ccc(C)cc1`, in data set [4], the inhibition at 10 µM amounted to 50%. Also, the Activity result in data set [3] is recorded as “Toxic”. Turning to `CCCCC[C@H](O)/C=C/[C@H]1C=CC(=O)/C1=C/CCCCCC(=O)OC`, in data set [3], the Activity entry is listed as “Toxic”. Further, the result in data set [2] was inactive.

The values are drawn from ChEMBL document CHEMBL1139789, “Synthesis of neuroprotective cyclopentenone prostaglandin analogs: suppression of manganese-induced apoptosis of PC12 cells” (Bioorg Med Chem Lett, 2007).
